Bioassay records as filed in PubChem.
Lmaj promast = inhibitors of Leishmania major promastigote growth; Leishmania major promastigotes, resazurin fluorescence viability; AID 1063; 200,000 tested, 9% active; inhibition, % at 10 µM; in the data active = inhibition above about 50%;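 note: promastigotes grown with compound for 44 hours at 28 °C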
PMI activator = increases human mannose-6-phosphate isomerase activity; purified human PMI, coupled resazurin fluorescence, 20 min; hits give high values; 1 = vehicle control, 0 substrate-free wells; 190,000 tested, 0.005% active; P34949; activation factor at 20 µM;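 active = activation factor of 2 or more at 20 µM, relative to plate controls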
Target sequence (P34949 whole entry, looked up): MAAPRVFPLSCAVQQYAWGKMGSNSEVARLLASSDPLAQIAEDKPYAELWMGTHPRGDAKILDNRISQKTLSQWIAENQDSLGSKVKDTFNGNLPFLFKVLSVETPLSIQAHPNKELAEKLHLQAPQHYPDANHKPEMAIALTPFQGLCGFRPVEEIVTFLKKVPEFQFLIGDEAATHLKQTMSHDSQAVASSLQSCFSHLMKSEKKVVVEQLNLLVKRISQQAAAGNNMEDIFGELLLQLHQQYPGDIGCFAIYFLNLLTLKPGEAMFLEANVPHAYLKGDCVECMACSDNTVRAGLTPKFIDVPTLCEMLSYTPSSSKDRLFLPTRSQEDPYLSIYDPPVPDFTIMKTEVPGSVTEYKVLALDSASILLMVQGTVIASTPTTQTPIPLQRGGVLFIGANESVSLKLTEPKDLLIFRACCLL
HCT116 PTEN-null = growth suppressors of cells with PTEN tumor suppressor deletion | HCT116 PTEN-null viability, CellTiter-Glo, 60 h; hits give low values | viability, % at 10 µM | 140,000 tested, 1.2% active | AID 827;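 active = viability at or below a set limit, 4 SD under the median of all tested compounds, cut at about 3.7% in these data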;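 note: PTEN knockout HCT116 line with beta catenin targeted HCT116 as companion control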
bCat KO growth = beta-catenin-lacking colon tumor cell growth suppression. HCT116 beta-catenin knockout viability, CellTiter-Glo, 60 h; hits give low values. viability, % at 10 µM. 140,000 tested, 1.5% active;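 active = viability at or under a set limit, the compound median less 4 SD, cut at about 6% in these data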
PMI act hi M6P = increases human PMI activity with near-saturating mannose 6-phosphate; coupled PMI enzyme assay, resazurin fluorescence, 20 min; hits give high values; 1 = untreated enzyme, 0 = substrate-free blank; P34949; 190,000 tested, 0.34% active; activation factor at 20 µM;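 active = activation factor of 2 or more at 20 µM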
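Material: human phosphomannose isomerase with PGI, G6PDH, diaphorase coupling enzymes. Quantity: 15 ng/mL PMI. Medium: HEPES pH 7.4 buffer with MgCl2 and Tween-20. Reagent: Near-saturating mannose-6-phosphate, 1.0 mM. Compound: 20 µM single dose. Times: enzyme reaction with compound 20 min at room temperature. Detection: resorufin fluorescence at Ex 544/Em 590 nm.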
Hits are given with their value; 0 = inactive; - = not tested or not shown. Most compounds without a hit are left out; they make up all but 9.6% or so of the library.

SMILES	Lmaj promast	PMI activator	HCT116 PTEN-null	bCat KO growth	PMI act hi M6P
O=S(=O)(c1ccc2c(c1)OCCO2)N1CCN(Cc2ccc3c(c2)OCO3)CC1	73	0	0	0	0
O=C(c1ccccc1)[C@@H]1[C@@H](C(=O)c2ccc(F)cc2)[C@@]2(C(=O)Nc3ccccc32)[C@H]2c3ccccc3C=CN12	74	0	0	0	0
O=c1c(N2CCCCC2)coc2ccccc12	0	0	0	0	2
COc1ccc(CCNC(=O)C2CCN(c3nccc(C)n3)CC2)cc1	0	0	-	-	0
Cn1c(SCC(=O)c2c(N)n(C)c(=O)n(C)c2=O)nnc1-c1ccccc1	66	0	0	0	0
CN1/C(=C\C=C2/SC(=S)NC2=O)C(C)(C)c2ccccc21	92	0	-	-	0
CNc1ccc(Br)cc(C(=O)/C=C/c2ccc(OC)cc2)c1=O	0	0	0	0	0
Cc1ccc(C)c(Oc2cc(NC(=O)CCCn3nc(C)c([N+](=O)[O-])c3C)cc([N+](=O)[O-])c2)c1	0	0	0	0	0
Cc1cccc(N2CCC(N3CCN(C4CCCCC4)C(CCO)C3)CC2)c1C (stereo unspecified)	88.3	0	-	-	0
CC(=O)Nc1ccc(NC2=C(Cl)C(=O)c3ccccc3C2=O)cc1	0	0	-	-	0
O=C1CCc2cc(S(=O)(=O)N3CCN(Cc4ccc5c(c4)OCO5)CC3)ccc2N1	0	0	0	0	0
CCOc1ccc2nc(NC3=NC(c4ccc(OC)cc4)CC(=O)N3)nc(C)c2c1 (stereo unspecified)	0	0	1.8	1.4	0
O=C(NCCO)C1CCN(C(=O)c2ccc(-c3ccccc3)cc2)CC1	0	0	-	-	0
CCOCCCNCc1ccc(OC)c(OC)c1	79.9	0	0	0	0
CC1CCN(CCc2nc3cc(NS(=O)(=O)c4ccc(F)cc4)ccc3n2C)CC1	99	0	0	0	0
CCOC(=O)c1c(-c2ccccc2)csc1NC(=O)CCN1CCOCC1	98	0	0	0	0
COc1ccc(CN(Cc2ccccn2)S(=O)(=O)c2ccc(-n3cnnn3)cc2)cc1	0	0	0	0	0
COc1cc2c(cc1OC)C(c1ccc(-c3cc(Cl)ccc3Cl)o1)=NCC2	0	0	3.3	0	0
O=C1/C(=C/c2ccco2)SC(=S)N1C1CCS(=O)(=O)C1 (stereo unspecified)	93	0	-	-	0
O=C(CNS(=O)(=O)c1ccccc1)Nc1ccc2c(c1)OCO2	0	0	-	-	0
O=S(=O)(NCc1cc(-c2ccccc2Cl)no1)c1ccccc1	79	0	0	0	0
COc1cc(C(=O)Nc2ccccc2C2COC(=O)C2=N)cc(OC)c1OC (stereo unspecified)	0	0	0	0	0
N#Cc1ccc(CSc2nnc(-c3ccncc3)n2CCc2ccccc2)cc1	90	0	0	0	0
COc1ccc(OC)c(C(c2nnnn2C2CCCC2)N2CCN(c3ccccc3F)CC2)c1 (stereo unspecified)	99.3	0	0	0	0
COC(=O)c1cc(OC)c(OC)cc1NC(=S)N1CCN(c2ccccn2)CC1	0	0	-	-	0
SMILES	Lmaj promast	PMI activator	HCT116 PTEN-null	bCat KO growth	PMI act hi M6P
COc1ccc(Nc2nnc(SCC3CCCCO3)s2)cc1 (stereo unspecified)	0	0	-	-	0
CN1CCN(S(=O)(=O)c2ccc(-c3ccc(S(=O)(=O)N4CCN(C)CC4)cc3)cc2)CC1	-	0	-	-	0
Cc1ccc(S(=O)(=O)c2c(N)n(NC(=O)C3CC3)c3nc4ccccc4nc23)cc1	0	0	0	0	0
CCCCN1C(=O)Cc2c1nc(N)c1c(N)nc(N(CCC)CCC)c(C#N)c21	0	0	0	0	0
O=C(O)C1C2C=CC(C2)C1C(=O)NCc1ccccn1 (stereo unspecified)	0	0	0	0	0
CCOC(=O)C1CCN(Cc2ccc(O)c(OC)c2)CC1	84	0	0	0	0
CCOC(=O)Cc1csc(NC(=O)NC2(C(F)(F)F)Oc3ccc(Cl)cc3O2)n1 (stereo unspecified)	53	0	0	0	0
CCN(CC)Cc1cc(NC2=NS(=O)(=O)c3ccccc32)ccc1OC(=O)C(C)C	99.0	0	0	0	0
CC1CCN(CCOCCSc2ccc(Cl)cc2)CC1	92.8	0	-	-	0
COc1ccc2c(COC(=O)CNC(=O)C34CC5CC(CC(C5)C3)C4)cc(=O)oc2c1	0	0	0	0	0
CN1CCC2(CC1)Nc1nc(SCc3ccc(Cl)cc3)nn1C1=C2CN(C)CC1	97	0	0	0	0
CCOc1ccc2nc(NC(=O)CN3CCC(n4nnc5cc(F)ccc54)CC3)sc2c1	0	0	0	0	0
Cc1c(Cl)cccc1NC(=S)NCc1ccccc1	72	-	-	-	-
CC(C)(C)c1ccc(C(=O)OCCNC(=O)c2c(Cl)nc3ccccn23)cc1	76	0	0	0	0
COc1ccc(-n2c(CN3CCN(Cc4ccccc4)CC3)nc3ccc([N+](=O)[O-])cc3c2=O)c(OC)c1	0	0	-	-	0
COC(=O)C1=C(C)N(c2cc(Cl)cc(Cl)c2)C(=O)C1	87	0	0	0	0
C[C@]12CCC3C(CC=C4C[C@@H](O)CC[C@@]43C)C1CCC2[C@]1(C)CCC(=O)O1 (stereo partly specified)	0	0	0	0	0
CCn1c2ccccc2c2cc(NC(=O)CSc3nnc(-c4cccc(F)c4)o3)ccc21	0	0	0	0	0
C=C1C(=O)[C@@]23[C@H](O)C[C@@H]4C(C)(C)CC[C@H](O)[C@@]4(C)[C@@H]2CC[C@@H]1[C@H]3O	100	0	1.3	2.1	0
CCn1c2ccccc2c2nnc(SCc3cc(=O)n4ccsc4n3)nc21	-	0	-	-	0
CCCN1CCC(NC(=S)Nc2cccc(Cl)c2Cl)CC1	82	0	-	-	0
Brc1ccccc1OCCCN1CCOCC1	72	0	0	0	0
CN(C(=O)n1cnc2ccccc21)c1ccccc1	0	0	0	0	0
Cn1c(SCC(=O)NC(=O)c2cccc([N+](=O)[O-])c2)nnc1-c1ccc(F)cc1	0	0	0	0	0
CCOc1ccc(OCc2cccc(C(=O)N/N=C/c3cccnc3)c2)cc1	58	0	0	0	0
SMILES	Lmaj promast	PMI activator	HCT116 PTEN-null	bCat KO growth	PMI act hi M6P
COc1cccc(C(c2nnnn2C(C)(C)C)N2CCN(C3CCCCC3)CC2)c1OC (stereo unspecified)	0	0	0	0	0
Cc1cccc(N=Cc2c(O)cc(C)oc2=O)c1	62	0	-	-	0
CCOCCCn1c(=N)c(C(=O)NCCN2CCOCC2)cc2c(=O)n3cccc(C)c3nc21	61	-	0	0	-
Cc1ccc(-n2c(C)cc(C(=S)N3CCOCC3)c2C)cc1C	0	0	0	0	0
CC(=O)N1CCc2ccc(S(=O)(=O)N3CC(C)OC(C)C3)cc21 (stereo unspecified)	0	0	0	0	0
CCOC(=O)C1CCN(Cc2ccc(Cl)c(Cl)c2)CC1	88	0	0	0	0
OCC1(Cc2ccccc2)CCCN(Cc2cnn(-c3ccccc3)c2)C1 (stereo unspecified)	89	0	-	-	0
CCOC(=O)C1=C(CSCC(=O)OC)NC(=O)NC1c1cc(C)ccc1C (stereo unspecified)	0	0	0	0	0
O=C(NNC(=O)C1CCN(S(=O)(=O)c2cccc(C(F)(F)F)c2)CC1)C1CC1	0	0	-	-	0
CC1CCN(CC(O)COc2ccc(F)cc2)CC1 (stereo unspecified)	0	0	0	0	0
Cc1ccc(NC(=O)c2nn(C34CC5CC(CC(C5)C3)C4)cc2[N+](=O)[O-])cc1	59	0	0	0	0
